For five compounds, IC50 and Ratio results are on record in ChEMBL document CHEMBL1122760, “Synthesis and biological properties of some cyclic phosphotriesters derived from 2'-deoxy-5-fluorouridine” (1984).

In test [1] the test system is L1210. Kind of test: Dose inhibiting L1210/0 murine leukemia cell proliferation by 50%. Format: functional. As to conditions: Mus musculus, read-out: ID50 (the source's name). An outline of the steps: (§1)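 L1210 cells (5×10^4 per well) grown in Eagle's MEM with 10% inactivated fetal calf serum, 2 mM L-glutamine, 0.075% NaHCO3, then exposed to varying test compound concentrations for 48 h at 37 °C in humidified CO2 atmosphere; growth linear over this period. Cells counted by Coulter counter; ID50 = concentration reducing living cell number by 50%.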

The nature of test [2]: Ratio of ID50 upon addition of dThd to the ID50 upon addition of dUrd against the L1210/0 cell proliferation. Format: functional.
Test [3] concerns L1210. In words: Dose inhibiting L1210/0 murine leukemia cell proliferation by 50% in presence of 125 ug/mL of dUrd. Format: functional. Conditions: Mus musculus, read-out: ID50 (the source's name).
Test [4] deals with L1210. In words: Dose inhibiting L1210/0 murine leukemia cell proliferation by 50% in presence of 5 ug/mL of dThd. Conditions: Mus musculus, read-out: ID50 (the source's name). In kind it is functional.
The test system of test [5] is L1210. Kind of test: Dose inhibiting L1210/Br-dUrd murine leukemia cell proliferation by 50%. In kind it is functional. Conditions: Mus musculus, read-out: ID50 (the source's name). An outline of the steps:
as §1

The subject of test [6] is L1210. In words: Dose inhibiting L1210/0 murine leukemia cell proliferation by 50% in presence of 500 ug/mL of dCyd. Format: functional. Conditions: Mus musculus, read-out: ID50 (the source's name).
Test [7] can be described thus: Ki/Km values of L1210/0 dTMP synthase for the compound was determined.
Test [8] in a line: Ratio of ID50 for L1210/0 cell growth and ID50 for L1210/BdUrd cell growth. In kind it is functional.

Converted amounts (≈) assume the structure as drawn.

On to `O=c1[nH]c(=O)n([C@H]2C[C@H](O)[C@@H](COP3(=O)OCCCO3)O2)cc1F`, for which the IC50 was 0.275 µg/mL (≈ 0.751 µM) in the test on L1210 [1]; 13.2 µg/mL in the test on L1210 [3]; greater than 100 µg/mL in the test with L1210 [4]; 197 µg/mL (≈ 538 µM) in the test with L1210 [5]; 1.38 µg/mL with L1210 [6]. For the same compound, the values for the Ratio in test [2], in test [7] and in test [8] were greater than 7.58, greater than 110 and 716, respectively.

Regarding `O=c1[nH]c(=O)n([C@H]2C[C@H](O)[C@@H](COP(=O)(O)O)O2)cc1F` [5-FLUORODEOXYURIDYLATE], the IC50 in the test on L1210 [1] is 0.002 µg/mL (≈ 0.00613 µM); in the test on L1210 [3], 0.044 µg/mL; in the test with L1210 [4], greater than 100 µg/mL; in the test on L1210 [5] it was 2.43 µg/mL (≈ 7.45 µM). Also, the figures for the Ratio in test [2], in test [7] and in test [8] were greater than 2273, 0.0099 and 1215, respectively.

As for `O=c1[nH]c(=O)n([C@H]2C[C@H](O)[C@@H](CO)O2)cc1F` [FLOXURIDINE], the IC50 with L1210 [1] turned out to be 0.001 µg/mL (≈ 0.00406 µM); with L1210 [3], 0.02 µg/mL; in the test on L1210 [4], 34 µg/mL; in the test on L1210 [5], 1.75 µg/mL (≈ 7.11 µM). The results for the Ratio in test [2], in test [7] and in test [8] were 1700, 66.5 and 1750, respectively.

As for `O=c1[nH]c(=O)n([C@H]2C[C@H](O)[C@@H](COP3(=O)OCC(O)CO3)O2)cc1F` (stereo partly drawn), the IC50 with L1210 [1] was 0.32 µg/mL (≈ 0.837 µM); with L1210 [3] it was 3.87 µg/mL; in the test with L1210 [4], greater than 1000 µg/mL; in the test on L1210 [5] it was 165 µg/mL (≈ 432 µM); in the test on L1210 [6], 2.04 µg/mL. For the same compound, the Ratio in test [2] is greater than 258; in test [7] it was greater than 60; in test [8] it was 516.

Take `O=c1[nH]c(=O)n([C@H]2C[C@H](O)[C@@H](COP3(=O)OCC(F)(F)CO3)O2)cc1F`: the IC50 with L1210 [1] turned out to be 0.003 µg/mL (≈ 0.00746 µM); in the test with L1210 [3], 0.048 µg/mL; with L1210 [4], 270 µg/mL; in the test on L1210 [5] it was 2.42 µg/mL (≈ 6.02 µM); in the test with L1210 [6], 0.036 µg/mL. In addition, the figures for the Ratio in test [2], in test [7] and in test [8] were 5637, greater than 110 and 807, respectively.
